The text below walks through data of ChEMBL document CHEMBL4229360, “Antimalarial agents against both sexual and asexual parasites stages: structure-activity relationships and biological studies of the Malaria Box compound 1-[5-(4-bromo-2-chlorophenyl)furan-2-yl]-N-[(piperidin-4-yl)methyl]methanamine (MMV019918) and analogues” (Eur J Med Chem, 2018).

Series [1] has as its system Plasmodium falciparum. Description: Gametocytocidal activity against Plasmodium falciparum 3D7 elo1-pfs16-CBG99 late-stage (4 to 5) gametocytes assessed as inhibition of parasite viability after 72 hrs by luciferase reporter assay. The class given is functional, organism-based. Conditions: 3D7 elo1-pfs16-CBG99, 72 h. In a few lines:
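Transgenic 3D7elo1-pfs16-CBG99 gametocytes express CBG99 luciferase from the pfs16 promoter. Stage IV–V gametocytes (Giemsa-checked) were exposed at day 8–10 after NAG addition to serial dilutions in complete medium for 72 h. Samples at 2% haematocrit were then mixed 1:1 with D-luciferin (1 mM, pH 5.5 citrate) for 10 min and luminescence was read. IC50 came from non-linear regression, mean of ≥3 experiments in duplicate.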
On the technique in general: A reporter such as luciferase makes a cellular process visible.

Series [2] is described as follows: Cardiotoxicity in Langendorff perfused Wistar rat heart assessed as QRS interval time at 0.1 uM by electrocardiography (reference value: 13.31 to 14.35 milliseconds). The class given is toxicity, tissue-based.
Series [3] is described as follows: Cardiotoxicity in Langendorff perfused Wistar rat heart assessed as QTc interval time at 1 uM by electrocardiography (reference value: 76.45 to 80.07 milliseconds). The class given is toxicity, tissue-based.
Series [4] deals with Plasmodium falciparum. Briefly: Gametocytocidal activity against Plasmodium falciparum NF54 HGL gametocytes assessed as inhibition of parasite viability after 72 hrs by ONE-Glo reagent based luminescence assay. The format is functional, organism-based. The method, boiled down: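 NF54 gametocytes raised in 5% haematocrit RPMI1640/10% human serum, with 50 mM NAG on days 4–9. Mainly stage IV gametocytes isolated on day 11 by Percoll gradient and seeded at 5000 cells/well, final DMSO 0.1%. Incubated 72 h at 37 °C, 3% O2, 4% CO2; viability by ONE-Glo luminescence.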

For series [5], the system named is Plasmodium falciparum. Briefly: Antiplasmodial activity against gametocytes of Plasmodium falciparum NF54 infected in Anopheles mosquitoes assessed as decrease in infection prevalance measured at baseline infection intensity of 30 oocysts/midgut pre-treated with compound for 24 hrs before feeding and measured 8 days post infection by standard membrane feeding assay. The format is functional, organism-based. The method, boiled down:
(§1)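 NF54-HGL luciferase-reporter gametocytes were pre-incubated with compound for 24 h, then membrane-fed to Anopheles mosquitoes. Infection was read by luminescence 8 d post-infection, with 24 mosquitoes analysed per feed and each feed done in duplicate. IC50 was derived for infection intensity and for prevalence at a baseline of 30 oocysts/midgut.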

Series [6] is described as follows: Cytotoxicity against mouse NIH/3T3 cells after 24 hrs by neutral red uptake assay. The format is cell-based, NIH3T3. Conditions: read-out: TC50. In a few lines: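 NIH3T3 cells exposed for 24 h; viability by neutral red uptake. Mean of three experiments, six replicates each.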
Series [7] deals with Plasmodium berghei. Briefly: Antimalarial activity against liver stage form of mCherry expressing Plasmodium berghei ANKA sporozoites infected in mouse primary hepatocytes assessed as inhibition of detached cell formation rate at 0.0625 to 4 uM administered 2 hrs post infection and measured after 48 hrs post infection with medium change at 24 hrs post infection by fluorescent microscopic analysis. The format is functional, organism-based. In a few lines: (§2)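 Parasite number and size in unfixed cells by automated microscopy at 48 hpi. Detached cells collected at 65 hpi, counted by fluorescence microscopy, expressed as % of 48 h parasite number. n = 4; one-way ANOVA with Dunnett's test.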

Series [8] is described as follows: Cardiotoxicity in Langendorff perfused Wistar rat heart assessed as frequency of heart rate at 0.1 uM by electrocardiography (reference value: 247.05 to 275.90 bpm). The class given is toxicity, tissue-based.
Series [9] is described as follows: Cardiotoxicity in Langendorff perfused Wistar rat heart assessed as frequency of heart rate at 10 uM by electrocardiography (reference value: 247.05 to 275.90 bpm). The format is toxicity, tissue-based.
Series [10] has as its target Voltage-dependent L-type calcium channel subunit alpha-1C (Rattus norvegicus, UniProt P22002). Description: Inhibition of CaV1.2 channel in rat tail artery myocytes assessed as reduction in Ba2+ current at -50 mV holding potential by whole-cell patch-clamp assay. The format is cell-based. In a few lines: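 Freshly isolated rat tail artery smooth muscle cells (collagenase digestion), whole-cell patch clamp at 20–22 °C. External solution: 5 mM Ba2+, 30 mM TEA; Cs+-based internal solution, pH 7.4. Currents from 250-ms pulses to 0 mV from Vh −50 mV at 0.067 Hz, after 7–10 min stabilisation. Leak corrected with 10 μM nifedipine. Peak current as % of control; n = 3–6 cells from ≥3 animals.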
Background: In patch-clamp work, channel activity is measured electrically.

A short description of series [11]: Cardiotoxicity in Langendorff perfused Wistar rat heart assessed as PQ interval time at 10 uM by electrocardiography (reference value: 41.13 to 42.63 milliseconds). The format is toxicity, tissue-based.
Series [12] can be described thus: Cardiotoxicity in Langendorff perfused Wistar rat heart assessed as QTc interval time at 3 uM by electrocardiography (reference value: 76.45 to 80.07 milliseconds). The class given is toxicity, tissue-based.
Series [13] can be described thus: Cardiotoxicity in Langendorff perfused Wistar rat heart assessed as coronary perfusion pressure at 0.1 to 10 uM. The format is toxicity, tissue-based.
The target of series [14] is T1, Phosphoethanolamine N-methyltransferase (Plasmodium falciparum) (UniProt Q8IDQ9).
T1 sequence (whole entry): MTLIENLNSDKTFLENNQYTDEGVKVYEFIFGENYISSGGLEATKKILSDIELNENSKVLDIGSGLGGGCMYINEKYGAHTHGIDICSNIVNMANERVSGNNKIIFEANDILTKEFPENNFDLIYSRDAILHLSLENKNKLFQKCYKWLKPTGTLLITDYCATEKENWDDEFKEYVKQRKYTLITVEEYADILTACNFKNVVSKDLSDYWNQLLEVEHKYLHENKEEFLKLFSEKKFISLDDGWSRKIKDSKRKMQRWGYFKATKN
Description: Inhibition of plasmodium falciparum phosphoethanolamine N-methyltransferase expressed in Escherichia coli assessed as remaining enzyme activity at 100 uM using phosphoethanolamine as substrate and [methyl-14C] SAM by radiochemical assay. In a few lines:
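Recombinant PfPMT purified from E. coli, 2 μg per 100 μL reaction. Buffer 0.1 M HEPES-KOH pH 8.0, 2 mM Na2EDTA, 10% glycerol, 5% DMSO, with 30 μM SAM (100 nCi [methyl-14C]SAM) and 55 μM phosphoethanolamine; radiochemical read-out.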

The test system of series [15] is Plasmodium falciparum. Briefly: Antiplasmodial activity against gametocytes of Plasmodium falciparum NF54 infected in Anopheles mosquitoes assessed as decrease in infection intensity measured at baseline infection intensity of 30 oocysts/midgut pre-treated with compound for 24 hrs before feeding and measured 8 days post infection by standard membrane feeding assay. The format is functional, organism-based. In a few lines: as §1

The test system of series [16] is Plasmodium berghei. Description: Antimalarial activity against liver stage form of mCherry expressing Plasmodium berghei ANKA sporozoites infected in mouse primary hepatocytes assessed as reduction in parasite load at 0.0625 to 4 uM administered 2 hrs post infection and measured after 48 hrs post infection with medium change at 24 hrs post infection by fluorescent microscopic analysis. The class given is functional, organism-based. The method, boiled down: as §2

Series [17] relates to Plasmodium falciparum. Briefly: Antiplasmodial activity against asexual blood stage Plasmodium falciparum NF54 after 72 hrs by SYBR green-based fluorometric analysis. The format is functional, organism-based. Conditions: NF54, 72 h. The method, boiled down: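 Asexual NF54 seeded at 0.83% parasitaemia, 1.5% haematocrit, in RPMI1640 with 10% human serum. Serial dilutions, final DMSO 0.1%. Incubated 72 h at 37 °C under 3% O2, 4% CO2, then read by SYBR Green fluorescence.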

Series [18] can be described thus: Cardiotoxicity in Langendorff perfused Wistar rat heart assessed as QTc interval time at 0.1 uM by electrocardiography (reference value: 76.45 to 80.07 milliseconds). The class given is toxicity, tissue-based.
Series [19] in a line: Cardiotoxicity in Langendorff perfused Wistar rat heart assessed as QRS interval time at 1 uM by electrocardiography (reference value: 13.31 to 14.35 milliseconds). The class given is toxicity, tissue-based.

Active and inactive are the calls of the source. No cut-off for these calls is given here.

Sequence of Voltage-dependent L-type calcium channel subunit alpha-1C (P22002 whole entry): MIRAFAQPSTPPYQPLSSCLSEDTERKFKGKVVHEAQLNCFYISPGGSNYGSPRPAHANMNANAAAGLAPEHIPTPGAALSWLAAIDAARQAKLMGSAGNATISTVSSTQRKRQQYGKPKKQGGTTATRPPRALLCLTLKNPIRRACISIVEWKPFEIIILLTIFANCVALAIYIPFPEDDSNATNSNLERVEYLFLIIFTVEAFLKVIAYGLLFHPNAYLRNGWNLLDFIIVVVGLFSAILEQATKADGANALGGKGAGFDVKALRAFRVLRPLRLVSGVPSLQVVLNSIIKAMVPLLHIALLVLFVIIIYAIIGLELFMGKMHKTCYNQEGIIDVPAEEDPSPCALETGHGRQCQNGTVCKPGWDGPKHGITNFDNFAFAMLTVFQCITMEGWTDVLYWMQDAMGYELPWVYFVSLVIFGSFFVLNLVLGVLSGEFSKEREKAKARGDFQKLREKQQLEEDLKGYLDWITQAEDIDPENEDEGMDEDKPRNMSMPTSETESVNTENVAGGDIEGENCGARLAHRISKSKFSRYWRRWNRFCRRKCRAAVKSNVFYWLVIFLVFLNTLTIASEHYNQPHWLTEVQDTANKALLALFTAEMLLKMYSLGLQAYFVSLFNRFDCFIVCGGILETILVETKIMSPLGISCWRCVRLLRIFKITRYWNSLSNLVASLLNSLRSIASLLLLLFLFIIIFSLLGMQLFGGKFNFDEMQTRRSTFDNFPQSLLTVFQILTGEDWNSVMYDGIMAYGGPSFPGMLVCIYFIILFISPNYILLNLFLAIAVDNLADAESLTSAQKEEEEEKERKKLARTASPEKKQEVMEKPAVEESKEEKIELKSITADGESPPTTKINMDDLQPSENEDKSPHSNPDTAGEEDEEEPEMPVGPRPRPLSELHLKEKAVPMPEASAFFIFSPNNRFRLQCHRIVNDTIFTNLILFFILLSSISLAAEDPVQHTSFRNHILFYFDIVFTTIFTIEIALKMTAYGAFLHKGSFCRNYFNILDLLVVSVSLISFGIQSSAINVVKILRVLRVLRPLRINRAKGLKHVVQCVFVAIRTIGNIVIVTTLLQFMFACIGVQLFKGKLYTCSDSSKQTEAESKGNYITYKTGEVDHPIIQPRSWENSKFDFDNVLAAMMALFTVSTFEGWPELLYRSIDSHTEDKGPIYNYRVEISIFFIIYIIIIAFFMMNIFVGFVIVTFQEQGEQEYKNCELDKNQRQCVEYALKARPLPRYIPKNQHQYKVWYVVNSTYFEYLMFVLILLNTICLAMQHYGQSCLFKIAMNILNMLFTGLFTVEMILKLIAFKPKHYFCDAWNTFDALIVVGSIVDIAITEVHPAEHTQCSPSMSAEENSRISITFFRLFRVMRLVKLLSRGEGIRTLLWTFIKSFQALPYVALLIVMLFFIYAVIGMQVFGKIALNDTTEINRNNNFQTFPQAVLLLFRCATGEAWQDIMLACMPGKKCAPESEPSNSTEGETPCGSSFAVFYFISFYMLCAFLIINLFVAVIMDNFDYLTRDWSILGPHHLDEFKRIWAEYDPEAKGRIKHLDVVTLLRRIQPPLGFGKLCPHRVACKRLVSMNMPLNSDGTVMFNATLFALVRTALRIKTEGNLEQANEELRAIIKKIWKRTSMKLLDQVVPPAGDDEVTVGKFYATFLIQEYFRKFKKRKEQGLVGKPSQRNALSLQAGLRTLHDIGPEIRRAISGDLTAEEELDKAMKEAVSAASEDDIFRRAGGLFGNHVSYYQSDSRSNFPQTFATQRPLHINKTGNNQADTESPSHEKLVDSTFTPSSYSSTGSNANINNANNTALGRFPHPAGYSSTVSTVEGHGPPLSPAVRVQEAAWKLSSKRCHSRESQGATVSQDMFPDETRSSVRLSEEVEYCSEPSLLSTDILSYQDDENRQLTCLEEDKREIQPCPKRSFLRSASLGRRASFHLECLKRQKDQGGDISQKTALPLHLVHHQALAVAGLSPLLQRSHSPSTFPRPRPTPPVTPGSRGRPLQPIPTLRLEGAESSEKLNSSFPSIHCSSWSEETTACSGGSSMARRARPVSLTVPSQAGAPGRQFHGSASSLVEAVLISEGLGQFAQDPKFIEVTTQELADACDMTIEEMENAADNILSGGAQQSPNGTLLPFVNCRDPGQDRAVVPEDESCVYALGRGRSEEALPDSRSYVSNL

Regarding `Clc1ccc(-c2ccc(CNCC3CCNCC3)o2)c(-c2ccccc2)c1`, the IC50 in [1] was determined as 1.4 µM; in [4] it was 0.043 µM; in series [5], 0.83 µM; in [10], 3.3 µM; in series [15] it was 0.21 µM; in series [17] it was 0.67 µM. In addition, the Time came out at 14.2 ms in series [2]; 77.21 ms in series [3]; 65.08 ms in series [11]; 78.56 ms in series [12]; 74.92 ms in series [18]; 13.7 ms in series [19]. Also, in series [6], the CC50 at 24 h worked out at 20 µM. The result in series [7] and in [16] was inactive. The Activity was 276.19 bpm in series [8], 259.41 bpm in series [9], “Non-Toxic” in series [13] and 30% in series [14]. In addition, the “inhibition (INH)” value in series [10] (rat) is on record as “Dose-dependent effect”.

As usually defined, the IC50 is the midpoint of a concentration-inhibition curve.
